Assay results published in ChEMBL document CHEMBL1150303, “Synthesis, in vitro antibacterial and carbonic anhydrase II inhibitory activities of N-acylsulfonamides using silica sulfuric acid as an efficient catalyst under both solvent-free and heterogeneous conditions” (2008).
Converted amounts (≈) assume the structure as drawn.

Assays:
Assay type in all cases: functional
[1] = test system: Escherichia coli; assay: Antibacterial activity against Escherichia coli isolate by conventional agar dilution method
In short: (§1)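 Inoculum: 3–5 colonies suspended to 0.5 McFarland, then diluted 1000-fold to 1.5 · 10⁵ CFU/mL. Compounds dissolved in DMSO, diluted with water to stock, then serially doubled in Mueller–Hinton broth to 1000, 512, 256, 128, 64, 32, 16, 8, 4 and 2 in a 12-well series. Equal volumes of dilution and bacterial suspension were combined. DMSO-only medium served as solvent control. Sulfamethoxazole was the reference.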

[2] = test system: Enterococcus faecium; assay: Antibacterial activity against Enterococcus faecium isolate by conventional agar dilution method; in short: as §1
[3] = test system: Klebsiella pneumoniae; assay: Antibacterial activity against Klebsiella pneumoniae isolate by conventional agar dilution method; in short: as §1
[4] = test system: Staphylococcus aureus; assay: Antibacterial activity against Staphylococcus aureus isolate by conventional agar dilution method; in short: as §1
[5] = test system: Staphylococcus aureus; assay: Antibacterial activity against Staphylococcus aureus […] by conventional agar dilution method; in short: as §1
[6] = test system: Pseudomonas aeruginosa; assay: Antibacterial activity against Pseudomonas aeruginosa ATCC 27853 by conventional agar dilution method; in short: as §1

Row | SMILES | MIC [1] [µg/mL] | MIC [2] [µg/mL] | MIC [3] [µg/mL] | MIC [4] [µg/mL] | MIC [5] [µg/mL] | MIC [6] [µg/mL]
1 | O=C(NS(=O)(=O)c1ccccc1)c1ccccc1 | 256 (≈ 980 µM) | 256 (≈ 980 µM) | 256 (≈ 980 µM) | 500 (≈ 1910 µM) | 256 (≈ 980 µM) | 256 (≈ 980 µM)
2 | Cc1ccc(S(=O)(=O)NC(=O)c2ccccc2)cc1 | 64 (≈ 232 µM) | 128 (≈ 465 µM) | 256 (≈ 930 µM) | 256 (≈ 930 µM) | 256 (≈ 930 µM) | 256 (≈ 930 µM)
3 | CCC(=O)NS(=O)(=O)c1ccc(C)cc1 | 128 (≈ 563 µM) | 64 (≈ 282 µM) | 500 (≈ 2200 µM) | 128 (≈ 563 µM) | 64 (≈ 282 µM) | 500 (≈ 2200 µM)
4 | Cc1cc(NS(=O)(=O)c2ccc(N)cc2)no1 [SULFAMETHOXAZOLE] | 2 (≈ 7.9 µM) | 4 (≈ 15.8 µM) | 8 (≈ 31.6 µM) | 4 (≈ 15.8 µM) | 2 (≈ 7.9 µM) | 8 (≈ 31.6 µM)

Further lines, results first:

Row | MIC [1] [µg/mL] | MIC [2] [µg/mL] | MIC [3] [µg/mL] | MIC [4] [µg/mL] | MIC [5] [µg/mL] | MIC [6] [µg/mL] | SMILES
5 | > 1000 | > 1000 | > 1000 | > 1000 | > 1000 | > 1000 | CCCCC(=O)NS(=O)(=O)c1ccccc1
6 | 256 (≈ 1280 µM) | 256 (≈ 1280 µM) | 500 (≈ 2510 µM) | 256 (≈ 1280 µM) | 500 (≈ 2510 µM) | 500 (≈ 2510 µM) | CS(=O)(=O)NC(=O)c1ccccc1
7 | > 1000 | > 1000 | > 1000 | > 1000 | > 1000 | > 1000 | CCCCC(=O)NS(=O)(=O)c1ccc(C)cc1
8 | > 1000 | > 1000 | > 1000 | > 1000 | > 1000 | > 1000 | CC(=O)NS(=O)(=O)c1ccccc1
9 | 256 (≈ 1200 µM) | 64 (≈ 300 µM) | 256 (≈ 1200 µM) | 256 (≈ 1200 µM) | 128 (≈ 600 µM) | 500 (≈ 2340 µM) | CCC(=O)NS(=O)(=O)c1ccccc1
